In ChEMBL document CHEMBL1250427, “Synthesis and biodistribution of [11C]A-836339, a new potential radioligand for PET imaging of cannabinoid type 2 receptors (CB2)” (Bioorg Med Chem, 2010):

What was measured:
[1] = Ratio of drug uptake in brain to blood in LPS-stimulated CD1 mouse at 5 to 7 mBq, iv; assay type: ADME, tissue-based
In short: (§1)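 Male CD1 mice given LPS (strain O111:B4, 5 mg/kg in saline, i.p.) 5 days before study. [11C]radioligand ([…], ~150 GBq/μmol, 0.2 mL saline) injected into the tail vein. Mice killed at 60 min and brain regions dissected and γ-counted. Uptake given as %ID/g tissue and as blood-normalized %ID/g tissue × body weight (kg). Mean ± SD, n=3.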

Cerebellum [2] = experiment: Drug uptake in LPS-stimulated CD1 mouse cerebellum at 5 to 7 mBq, iv in presence of AM630; assay type: ADME, organism-based; conditions: in vivo
In short: (§2)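 Blocking study in male CD1 mice, either controls or LPS-treated (5 mg/kg LPS O111:B4 i.p., 5 days earlier). AM630 (3 mg/kg) or GW405833 (2 mg/kg) was given s.c. in 0.1 mL DMSO; vehicle controls received DMSO alone. [11C]radioligand ([…], ~150 GBq/μmol) was injected i.v. 30 min later. Tissues harvested at 60 min and γ-counted. Mean ± SD, n=3.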

Cortex [3] = experiment: Drug uptake in APPswe/PS1dE9 mouse cortex at 5 to 7 mBq, iv; assay type: ADME, organism-based; conditions: in vivo
In short: (§3)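 Female APPswe/PS1dE9 bigenic mice (line 85, C57Bl/6J background), 18 months old. [11C]radioligand given into a lateral tail vein at […], specific radioactivity ~150 GBq/μmol, in 0.2 mL saline. Mice killed by cervical dislocation at 60 min. Brain regions dissected on ice, weighed and γ-counted against injectate standards. Uptake expressed as blood-normalized %ID/g tissue × body weight (kg).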

Hippocampus [4] = experiment: Drug uptake in LPS-stimulated CD1 mouse hippocampus at 5 to 7 mBq, iv in presence of AM630; assay type: ADME, organism-based; conditions: in vivo; in short: as §2
Brain [5] = experiment: Drug uptake in CD1 mouse brain at 5 to 7 mBq, iv; assay type: ADME, organism-based; conditions: in vivo
In short: (§4)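 Male CD-1 mice (23-28 g). [11C]radioligand given into a lateral tail vein at […], specific radioactivity ~150 GBq/μmol, in 0.2 mL saline. Mice killed by cervical dislocation at several times after injection. Organs and brain regions dissected on ice, weighed and γ-counted against injectate standards. Uptake given as %ID/g tissue, mean ± SD, n=3.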

Cerebellum [6] = experiment: Drug uptake in LPS-stimulated CD1 mouse cerebellum at 5 to 7 mBq, iv administered 5 days post LPS challenge; assay type: ADME, organism-based; conditions: in vivo, 120 h; in short: as §1
[7] = Drug uptake in LPS-stimulated CD1 mouse brainstem at 5 to 7 mBq, iv administered 5 days post LPS challenge; assay type: ADME, organism-based; conditions: read-out: Drug uptake; in short: as §1
Hippocampus [8] = experiment: Drug uptake in CD1 mouse hippocampus at 5 to 7 mBq, iv after 60 mins; assay type: ADME, organism-based; conditions: in vivo, 1 h; in short: as §4
Brain [9] = experiment: Drug uptake in LPS-stimulated CD1 mouse brain at 5 to 7 mBq, iv in presence of AM630; assay type: ADME, organism-based; conditions: in vivo; in short: as §2
Intestine = experiment: Drug uptake in CD1 mouse intestine at 5 to 7 mBq, iv; assay type: ADME, organism-based; conditions: in vivo; in short: as §4
Brain [10] = experiment: Drug uptake in CD1 mouse brain at 5 to 7 mBq, iv in presence of GW-405833; assay type: ADME, organism-based; conditions: in vivo; in short: as §2
Hippocampus [11] = experiment: Drug uptake in LPS-stimulated CD1 mouse hippocampus at 5 to 7 mBq, iv administered 5 days post LPS challenge; assay type: ADME, organism-based; conditions: in vivo, 120 h; in short: as §1
Kidney = experiment: Drug uptake in CD1 mouse kidney at 5 to 7 mBq, iv; assay type: ADME, organism-based; conditions: in vivo; in short: as §4
Brain [12] = experiment: Drug uptake in CD1 mouse brain at 5 to 7 mBq, iv after 3 mins; assay type: ADME, organism-based; conditions: in vivo, 0.05 h
In short: (§5)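 Dynamic small-animal PET of an LPS-5-day-treated and a control CD1 mouse. Both were injected simultaneously via the tail vein with [11C]radioligand (~3000 mCi/μmol) and imaged for 90 min in 28 frames. Images reconstructed by 2D OSEM after scatter subtraction. Whole-brain ROIs drawn on mean images gave time-SUV curves.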

Cannabinoid receptor 2 = Cannabinoid receptor 2 (Homo sapiens, UniProt P34972); experiment: Agonist activity at CB2 receptor; assay type: functional
Cortex [13] = experiment: Drug uptake in CD1 mouse cortex at 5 to 7 mBq, iv after 60 mins; assay type: ADME, organism-based; conditions: in vivo, 1 h; in short: as §4
Cortex [14] = experiment: Drug uptake in LPS-stimulated CD1 mouse cortex at 5 to 7 mBq, iv in presence of AM630; assay type: ADME, organism-based; conditions: in vivo; in short: as §2
Brain [15] = experiment: Drug uptake in CD1 mouse brain at 5 to 7 mBq, iv in presence of AM630; assay type: ADME, organism-based; conditions: in vivo; in short: as §2
[16] = Drug uptake in LPS-stimulated CD1 mouse brainstem at 5 to 7 mBq, iv in presence of AM630; assay type: ADME, organism-based; conditions: in vivo; in short: as §2
Cortex [17] = experiment: Drug uptake in LPS-stimulated CD1 mouse cortex at 5 to 7 mBq, iv administered 5 days post LPS challenge; assay type: ADME, organism-based; conditions: in vivo, 120 h; in short: as §1
Cerebellum [18] = experiment: Drug uptake in CD1 mouse cerebellum at 5 to 7 mBq, iv after 60 mins; assay type: ADME, organism-based; conditions: in vivo, 1 h; in short: as §4
[19] = Drug uptake in APPswe/PS1dE9 mouse brainstem at 5 to 7 mBq, iv; assay type: ADME, tissue-based; conditions: in vivo; in short: as §3
Spleen [20] = experiment: Drug uptake in CD1 mouse spleen at 5 to 7 mBq, iv after 60 mins in presence of AM630; assay type: ADME, organism-based; conditions: in vivo, 1 h; in short: as §2
Brain [21] = experiment: Drug uptake in LPS-stimulated CD1 mouse brain at 5 to 7 mBq, iv administered 5 days post LPS challenge; assay type: ADME, organism-based; conditions: in vivo, 120 h; in short: as §1
Spleen [22] = experiment: Drug uptake in CD1 mouse spleen at 5 to 7 mBq, iv; assay type: ADME, organism-based; conditions: in vivo; in short: as §4
Liver = experiment: Drug uptake in CD1 mouse liver at 5 to 7 mBq, iv; assay type: ADME, organism-based; conditions: in vivo; in short: as §4
Heart = experiment: Drug uptake in CD1 mouse heart at 5 to 7 mBq, iv; assay type: ADME, organism-based; conditions: in vivo; in short: as §4
[23] = Drug uptake in CD1 mouse brainstem at 5 to 7 mBq, iv after 60 mins; assay type: ADME, organism-based; conditions: in vivo, 1 h; in short: as §4
Brain [24] = experiment: Drug uptake in APPswe/PS1dE9 mouse brain at 5 to 7 mBq, iv; assay type: ADME, organism-based; conditions: in vivo; in short: as §3
Cerebellum [25] = experiment: Drug uptake in APPswe/PS1dE9 mouse cerebellum at 5 to 7 mBq, iv; assay type: ADME, organism-based; conditions: in vivo; in short: as §3
Brain [26] = experiment: Drug uptake in LPS-stimulated CD1 mouse brain at 5 to 7 mBq, iv administered 5 days post LPS challenge measured after 3 mins; assay type: ADME, organism-based; conditions: in vivo, 0.05 h; in short: as §5

Chain of Cannabinoid receptor 2 (P34972 whole entry): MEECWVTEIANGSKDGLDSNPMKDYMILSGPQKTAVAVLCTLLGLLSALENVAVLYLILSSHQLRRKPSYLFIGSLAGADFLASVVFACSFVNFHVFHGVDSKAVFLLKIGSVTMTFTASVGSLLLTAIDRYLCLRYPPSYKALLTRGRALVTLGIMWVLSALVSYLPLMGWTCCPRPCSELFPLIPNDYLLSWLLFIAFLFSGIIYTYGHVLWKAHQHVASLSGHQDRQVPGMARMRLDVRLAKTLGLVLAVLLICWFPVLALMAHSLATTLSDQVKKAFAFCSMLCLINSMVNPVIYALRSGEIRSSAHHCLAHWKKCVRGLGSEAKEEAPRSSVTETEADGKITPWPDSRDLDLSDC

With `Cc1s/c(=N\C(=O)C2C(C)(C)C2(C)C)n(CCO[11CH3])c1C` as the compound, how does the Kp [1] read?
Its Kp is 3.3.

And the Drug uptake (Cerebellum [2])?
The Drug uptake was “Not Active”.

What about the Drug uptake (Cortex [3]) of the same compound?
The Drug uptake was “Not Active”.

What about the Drug uptake (Hippocampus [4]) of the same compound?
The Drug uptake was “Not Active”.

And the Drug uptake (Brain [5])?
Its Drug uptake is 0.3 % ID/g.

And the Drug uptake (Cerebellum [6])?
Its Drug uptake is 1.8 % ID/g.

And the tissue uptake at 120 h [7]?
The tissue uptake at 120 h was 2.1 %ID/g.

And the Drug uptake (Hippocampus [8])?
Its Drug uptake is 0.3 % ID/g.

What about the Drug uptake (Brain [9]) of the same compound?
The Drug uptake was “Not Active”.

And the Drug uptake (Intestine)?
The Drug uptake was 1.5 % ID/g.

And the Drug uptake (Brain [10])?
The Drug uptake was “Not Active”.

What about the Drug uptake (Hippocampus [11]) of the same compound?
Its Drug uptake is 1.9 % ID/g.

What about the Drug uptake (Kidney) of the same compound?
The Drug uptake was 2.2 % ID/g.

And the SUV (Brain [12])?
The SUV was 0.5.

What about the Ki (Cannabinoid receptor 2) of the same compound?
The Ki was 0.7 nM.

And the Drug uptake (Cortex [13])?
The Drug uptake was 0.3 % ID/g.

What about the Drug uptake (Cortex [14]) of the same compound?
The Drug uptake was “Not Active”.

And the Drug uptake (Brain [15])?
Its Drug uptake is “Not Active”.

What about the Drug uptake [16] of the same compound?
Its Drug uptake is “Not Active”.

What about the Drug uptake (Cortex [17]) of the same compound?
Its Drug uptake is 1.7 % ID/g.

What about the Drug uptake (Cerebellum [18]) of the same compound?
Its Drug uptake is 0.3 % ID/g.

What about the Drug uptake [19] of the same compound?
Its Drug uptake is “Not Active”.

And the Drug uptake (Spleen [20])?
Its Drug uptake is “Not Active”.

And the Drug uptake (Brain [21])?
The Drug uptake was 1.5 % ID/g.

And the Drug uptake (Spleen [22])?
Its Drug uptake is 1.3 % ID/g.

What about the Drug uptake (Liver) of the same compound?
The Drug uptake was 4.9 % ID/g.

What about the Drug uptake (Heart) of the same compound?
The Drug uptake was 0.7 % ID/g.

What about the Drug uptake [23] of the same compound?
The Drug uptake was 0.3 % ID/g.

And the Drug uptake (Brain [24])?
The Drug uptake was “Not Active”.

What about the Drug uptake (Cerebellum [25]) of the same compound?
Its Drug uptake is “Not Active”.

What about the SUV (Brain [26]) of the same compound?
Its SUV is 2.3.
